Measured values published in ChEMBL document CHEMBL3813621, “Structure-Activity Relationship Studies of Isomeric 2,4-Diaminoquinazolines on β-Amyloid Aggregation Kinetics” (ACS Med Chem Lett, 2016).
Active and inactive are the calls of the source. No cut-off for these calls is given here.

Legend:
[1] = target: T1, Amyloid-beta precursor protein (Homo sapiens, UniProt P05067); experiment: Inhibition of self-induced amyloid beta 40 (unknown origin) aggregation measured for 24 hrs by thioflavin T-based fluorescence spectroscopic analysis
[2] = target: T1, Amyloid-beta precursor protein; experiment: Inhibition of self-induced amyloid beta 42 (unknown origin) aggregation measured for 24 hrs by thioflavin T-based fluorescence spectroscopic analysis
[3] = target: T1, Amyloid-beta precursor protein; experiment: Induction of self-induced amyloid beta 40 (unknown origin) aggregation measured for 24 hrs by thioflavin T-based fluorescence spectroscopic analysis
Summary of the method: (§1)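 Aβ peptide at 5 μM incubated with test compound (1, 5 or 25 μM) in phosphate buffer pH 7.4 at 37 °C for 24 h; aggregation monitored by ThT fluorescence (excitation 440 nm, emission 490 nm). IC50 calculated from ThT signal; mean of triplicate readings from three independent experiments.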

[4] = target: T1, Amyloid-beta precursor protein; experiment: Induction of self-induced amyloid beta 42 (unknown origin) aggregation measured for 24 hrs by thioflavin T-based fluorescence spectroscopic analysis; summary of the method: as §1
[5] = target: T1, Amyloid-beta precursor protein; experiment: Potency index, ratio of curcumin IC50 for amyloid beta 40 (unknown origin) aggregation to compound IC50 for amyloid beta 40 (unknown origin) aggregation
[6] = target: T1, Amyloid-beta precursor protein; experiment: Inhibition of nucleation-dependent amyloid beta 40 (unknown origin) aggregation at 1 to 25 uM measured for 24 hrs by thioflavin T-based fluorescence spectroscopic analysis; summary of the method: as §1
[7] = target: T1, Amyloid-beta precursor protein; experiment: Inhibition of amyloid beta 42 (unknown origin) aggregation assessed as time at which fluorescence intensity reaches the midpoint between pre and post aggregation baseline growth phase at 25 uM measured for 24 hrs by thioflavin T-based fluorescence spectroscopic analysis
Summary of the method: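 Aβ42 at 5 μM with compound at 25 μM in phosphate buffer pH 7.4, 37 °C, followed 24 h by ThT fluorescence (ex 440/em 490 nm). t50 taken as the time at which fluorescence reaches the midpoint between pre- and postaggregation baselines of the growth phase. Three independent experiments in triplicate.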

[8] = target: T1, Amyloid-beta precursor protein; experiment: Inhibition of amyloid beta 40 (unknown origin) aggregation at 25 uM after 24 hrs by transmission electron microscopy
Summary of the method: (§2)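 Aβ40 or Aβ42 at 25 μM, alone or with 25 μM compound, incubated 24 h at 37 °C in phosphate buffer pH 7.4; fibril and aggregate morphology then imaged by transmission electron microscopy.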

[9] = target: T1, Amyloid-beta precursor protein; experiment: Inhibition of amyloid beta 42 (unknown origin) aggregation at 25 uM after 24 hrs by transmission electron microscopy; summary of the method: as §2
[10] = target: T1, Amyloid-beta precursor protein; experiment: Potency index, ratio of curcumin IC50 for amyloid beta 42 (unknown origin) aggregation to compound IC50 for amyloid beta 42 (unknown origin) aggregation

T1 sequence (P05067 whole entry): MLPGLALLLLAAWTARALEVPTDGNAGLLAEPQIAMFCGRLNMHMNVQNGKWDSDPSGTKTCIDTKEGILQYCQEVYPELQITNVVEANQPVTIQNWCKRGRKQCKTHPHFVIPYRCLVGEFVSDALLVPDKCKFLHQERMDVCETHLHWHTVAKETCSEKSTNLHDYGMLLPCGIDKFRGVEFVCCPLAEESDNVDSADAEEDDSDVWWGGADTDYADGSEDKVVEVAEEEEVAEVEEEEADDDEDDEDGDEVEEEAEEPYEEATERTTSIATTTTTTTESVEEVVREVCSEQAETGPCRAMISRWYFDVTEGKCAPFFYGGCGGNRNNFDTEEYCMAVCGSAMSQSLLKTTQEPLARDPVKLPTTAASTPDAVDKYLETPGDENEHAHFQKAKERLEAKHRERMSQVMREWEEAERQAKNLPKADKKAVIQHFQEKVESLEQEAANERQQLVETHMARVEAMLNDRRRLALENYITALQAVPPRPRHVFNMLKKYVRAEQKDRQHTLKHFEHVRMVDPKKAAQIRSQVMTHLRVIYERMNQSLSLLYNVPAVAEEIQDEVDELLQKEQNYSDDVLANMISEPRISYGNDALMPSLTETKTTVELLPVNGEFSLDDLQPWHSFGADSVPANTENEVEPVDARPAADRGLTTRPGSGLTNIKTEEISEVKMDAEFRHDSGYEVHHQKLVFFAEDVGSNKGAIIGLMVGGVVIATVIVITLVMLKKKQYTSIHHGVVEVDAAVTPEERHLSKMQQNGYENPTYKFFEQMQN

IC50 [1] | IC50 ([2]; read-out: IC50) | Structure (SMILES) | also measured
1.1 µM | > 25 µM | COc1ccc(CNc2nc(N)nc3ccccc23)cc1 | –
– | – | Nc1nc(N)c2ccccc2n1 | Activity [3]: Active; Activity [4]: Active
13.6 µM | > 25 µM | Nc1nc(NCC2CCCCC2)c2ccccc2n1 | –
13.1 µM | 22.5 µM | Cc1ccc(CNc2nc(N)c3ccccc3n2)cc1 | –
0.62 µM | > 25 µM | Nc1nc(NCc2ccc(Cl)cc2)c2ccccc2n1 | Ratio IC50 [5]: 2.4
0.08 µM | 14.8 µM | Nc1nc(NCc2ccc(Br)cc2)c2ccccc2n1 | inhibition [6]: Active; TIME [7]: 3.5 h; inhibition [8]: Active; inhibition [9]: Active; Ratio IC50 [5]: 18
3.5 µM | 21 µM | Nc1nc(NCc2cccc(C(F)(F)F)c2)c2ccccc2n1 | –
1.7 µM | 1.7 µM | Nc1nc(NCc2ccc(Br)cc2)nc2ccccc12 | inhibition [1]: Dose-dependent effect; inhibition [2]: Dose-dependent effect; inhibition [7]: Active; inhibition [8]: Active; inhibition [9]: Active; Ratio IC50 [10]: 1.8
1.9 µM | > 25 µM | Nc1nc(NCc2cccc(Cl)c2)c2ccccc2n1 | –
> 25 µM | > 25 µM | Cc1cccc(CNc2nc(N)c3ccccc3n2)c1 | –
> 25 µM | > 25 µM | Nc1nc(NCc2ccc(F)cc2)nc2ccccc12 | –
3.1 µM | > 25 µM | Nc1nc(NCc2ccc(F)cc2)c2ccccc2n1 | –
6.8 µM | > 25 µM | COc1ccc(CNc2nc(N)c3ccccc3n2)cc1 | –
1.9 µM | > 25 µM | Nc1nc(NCc2ccc(C(F)(F)F)cc2)c2ccccc2n1 | –
5.9 µM | 13.4 µM | Nc1nc(NCc2cccc(Cl)c2)nc2ccccc12 | –
12.5 µM | 13.8 µM | Nc1nc(NCc2cccc(C(F)(F)F)c2)nc2ccccc12 | –
11.3 µM | 14.7 µM | Nc1nc(NCc2cccc(F)c2)nc2ccccc12 | –
7.8 µM | > 25 µM | Nc1nc(NCCc2ccccc2)c2ccccc2n1 | –

IC50 [1] | IC50 ([2]; read-out: IC50) | Structure (SMILES) | also measured
4.8 µM | > 25 µM | Nc1nc(NCc2ccccc2)c2ccccc2n1 | –
> 25 µM | > 25 µM | CC(C)Nc1nc(N)c2ccccc2n1 | –
2.3 µM | 5.3 µM | Nc1nc(NCc2ccc(C(F)(F)F)cc2)nc2ccccc12 | –
14.9 µM | > 25 µM | Nc1nc(NCCc2ccccc2)nc2ccccc12 | –
14.9 µM | – | CCCNc1nc(N)nc2ccccc12 | IC50 [2]: Not Active
> 25 µM | > 25 µM | Nc1nc(NCC2CCCCC2)nc2ccccc12 | –
> 25 µM | > 25 µM | CCCNc1nc(N)c2ccccc2n1 | –
> 25 µM | > 25 µM | COc1cccc(CNc2nc(N)c3ccccc3n2)c1 | –
3.6 µM | > 25 µM | Cc1cccc(CNc2nc(N)nc3ccccc23)c1 | –
2.8 µM | > 25 µM | Nc1nc(NCc2cccc(F)c2)c2ccccc2n1 | –
0.58 µM | 22.3 µM | Nc1nc(NCc2cccc(Br)c2)c2ccccc2n1 | inhibition [6]: Active; TIME [7]: 2.6 h
2.2 µM | 8.4 µM | Nc1nc(NCc2ccccc2)nc2ccccc12 | –
1.5 µM | 2.7 µM | Nc1nc(NCc2cccc(Br)c2)nc2ccccc12 | inhibition [1]: Dose-dependent effect; inhibition [2]: Dose-dependent effect; TIME [7]: 6 h
0.93 µM | 8.1 µM | Nc1nc(NCc2ccc(Cl)cc2)nc2ccccc12 | –
3 µM | 8.7 µM | O=S(=O)(O)c1cc(S(=O)(=O)O)c2c(/N=N/c3ccccc3)c(O)ccc2c1 [ORANGE G SODIUM] | –
3.9 µM | > 25 µM | Cc1ccc(CNc2nc(N)nc3ccccc23)cc1 | –
10.2 µM | – | CC(C)Nc1nc(N)nc2ccccc12 | IC50 [2]: Not Active
20.6 µM | – | COc1cccc(CNc2nc(N)nc3ccccc23)c1 | IC50 [2]: Not Active
